Source: ChEMBL document CHEMBL5335796, “Novel Psilocin Prodrugs with Altered Pharmacological Properties as Candidate Therapies for Treatment-Resistant Anxiety Disorders” (J Med Chem, 2024)
The source made the active and inactive calls. The rule behind the calls is not given here.

How the values were obtained:
[1] = Metabolic stability in human liver microsomes assessed as half life at 2.5 uM measured upto 120 mins in presence of NADPH by LC-MS analysis; type: ADME, Microsome; conditions: microsomes, 2 h, 2.5 µM
Summary of the method: (§1)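 2.5 μM compound at 37 °C in 50 mM potassium phosphate pH 7.4 with 3 mM MgCl2, 1 mM EDTA and an NADPH regenerating system. […] Sampled at 0–120 min in 20-min steps, acetonitrile quench, LC-MS of parent. T1/2 from one-phase exponential decay fit.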

Mus musculus = test: Psychedelic activity in mouse assessed as head-twitch response at 1 mg/kg, po measured after 15 to 30 mins; type: functional, organism-based; conditions: time 15-30 min
Summary of the method: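 C57BL/6 mice, singly housed for 2 days, with 30-min predose chamber acclimation. Single oral 1 mg/kg dose from 100 mM DMSO stock diluted in 0.9% saline; vehicle 1% DMSO in saline. Video-recorded after dosing; head twitches scored blind per 15-min interval (reference time course) or for the 15–30 min window. n = 2–4; one-way ANOVA.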

[2] = Drug metabolism in human serum assessed as psilocin formation at 2.5 uM after 120 mins by LC-MS analysis; type: ADME, cell-free; conditions: 2 h
Summary of the method: (§2)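 2.5 μM compound in 50 mM potassium phosphate pH 7.4 with 3 mM MgCl2, 1 mM EDTA and an NADPH regenerating system. Incubated at 37 °C with human liver or intestinal S9 or microsomes (400 μg/mL protein) or 10% human AB serum. Acetonitrile quench, then LC-MS; psilocin concentration read at 120 min.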

[3] = Drug metabolism in human intestine S9 fraction assessed as psilocin formation at 2.5 uM after 120 mins by LC-MS analysis; type: ADME, subcellular; conditions: s9, 2 h; summary of the method: as §2
[4] = Drug metabolism in human liver microsomes assessed as psilocin formation at 2.5 uM after 120 mins by LC-MS analysis; type: ADME, Microsome; conditions: 2 h; summary of the method: as §2
[5] = Metabolic stability in human liver S9 fraction assessed as half life at 2.5 uM measured upto 120 mins in presence of NADPH by LC-MS analysis; type: ADME, subcellular; conditions: s9, 2 h, 2.5 µM; summary of the method: as §1
[6] = Drug metabolism in po dosed C57BL/6 mouse assessed as psilocin formation measured upto 24 hrs by LC-MS analysis; type: ADME, organism-based; conditions: in vivo, dose 1-10 mg/kg
[7] = Metabolic stability in human intestine microsomes assessed as half life at 2.5 uM measured upto 120 mins in presence of NADPH by LC-MS analysis; type: ADME, Microsome; conditions: 2 h; summary of the method: as §1
[8] = Drug metabolism in human liver S9 fraction assessed as psilocin formation at 2.5 uM after 120 mins by LC-MS analysis; type: ADME, subcellular; conditions: s9, 2 h; summary of the method: as §2
[9] = Drug metabolism in C57BL/6 mouse assessed as psilocin formation at 10 mg/kg, po measured after 8 hrs by LC-MS analysis; type: ADME, organism-based; conditions: in vivo
[10] = Drug metabolism in human intestine microsomes assessed as psilocin formation at 2.5 uM after 120 mins by LC-MS analysis; type: ADME, Microsome; conditions: 2 h; summary of the method: as §2
[11] = Metabolic stability in human serum assessed as half life at 2.5 uM measured upto 120 mins in presence of NADPH by LC-MS analysis; type: ADME, cell-free; conditions: 2 h; summary of the method: as §1
[12] = Metabolic stability in human intestine S9 fraction assessed as half life at 2.5 uM measured upto 120 mins in presence of NADPH by LC-MS analysis; type: ADME, subcellular; conditions: s9, 2 h; summary of the method: as §1

| Compound | t1/2 [1] | Activity (Mus musculus) | Drug metabolism [2] | Drug metabolism [3] | Drug metabolism [4] | t1/2 [5] | Drug metabolism [6] | t1/2 [7] | Drug metabolism [8] | Drug metabolism [9] | Drug metabolism [10] | t1/2 [11] | t1/2 [12] |
| --- | --- | --- | --- | --- | --- | --- | --- | --- | --- | --- | --- | --- | --- |
| CN(C)CCc1c[nH]c2cccc(OC(=O)c3cccc4c3OCCO4)c12 | 390 min | inactive | 0 µM | 0 µM | 0.329 µM | 529 min | Dose-Dependent Effect | 113 min | 0.145 µM | Metabolite_Notdetected | 0 µM |  |  |
| COCCOCCOCC(=O)Oc1cccc2[nH]cc(CCN(C)C)c12 | 5 min |  | 0 µM | 0 µM | 0.494 µM | 16 min |  | 60 min | 0 µM |  | 0 µM | 0.8 min | 72 min |
| COC(=O)c1cccc(C(=O)Oc2cccc3[nH]cc(CCN(C)C)c23)c1 | 22 min |  | 3.148 µM | 0.166 µM | 0.919 µM | 33 min |  |  | 0.451 µM |  | 0.241 µM | 33 min |  |
| CN(C)CCc1c[nH]c2cccc(OC(=O)OCC(Cl)(Cl)Cl)c12 | 277 min |  | 0 µM | 0 µM | 0.057 µM |  |  | 150 min | 0.133 µM |  | 0 µM | 182 min | 221 min |
| CN(C)CCc1c[nH]c2cccc(OC(=O)c3ccc(Br)cc3)c12 | 87 min |  | 2.01 µM | 0 µM | 1.31 µM | 39 min | Dose-Dependent Effect | 71 min | 0.689 µM | Metabolite_Notdetected | 0.018 µM | 19 min | 69 min |
| CC(C)[Si](Oc1cccc2[nH]cc(CCN(C)C)c12)(C(C)C)C(C)C | 104 min |  | 0.142 µM | 0 µM | 0 µM | 96 min | Dose-Dependent Effect | 27 min | 0 µM | Metabolite_Notdetected | 0 µM |  | 57 min |
| CN(C)CCc1c[nH]c2cccc(OC(=O)c3cccc(C(=O)Oc4cccc5[nH]cc(CCN(C)C)c45)c3)c12 | 241 min |  | 0 µM | 0 µM | 0 µM |  |  | 621 min | 0 µM |  | 0 µM | 101 min | 445 min |
| CN(C)CCc1c[nH]c2cccc(O[Si](c3ccccc3)(c3ccccc3)C(C)(C)C)c12 | 229 min |  | 0 µM | 0 µM | 0 µM | 391 min |  |  | 0 µM |  | 0 µM |  |  |
| CC(C)[Si](C(C)C)(C(C)C)n1cc(CCN(C)C)c2c(OCc3ccc(F)cc3)cccc21 | 27 min |  | 0 µM | 0 µM | 0 µM | 60 min |  | 50 min | 0 µM |  | 0 µM |  | 64 min |
| CN(C)CCc1c[nH]c2cccc(OP3(=O)OCC(C)(C)CO3)c12 |  |  | 0 µM | 0 µM | 0 µM |  |  |  | 0.011 µM |  | 0 µM |  |  |
| CC(C)[Si](C(C)C)(C(C)C)n1cc(CCN(C)C)c2c(OC(=O)c3ccc(Br)cc3)cccc21 | 25 min |  | 0 µM | 0.195 µM | 1.659 µM | 15 min |  | 11 min | 0.656 µM |  | 0.887 µM |  | 16 min |
| CN(C)CCc1cn(C(=O)OCc2ccccc2)c2cccc(OC(=O)OCc3ccccc3)c12 | 52 min |  | 0 µM | 0 µM | 0 µM | 22 min | Dose-Dependent Effect | 13 min | 0 µM | Metabolite_Notdetected | 0 µM | 0.8 min | 16 min |
| CCC(=O)OCOc1cccc2c1c(CCN(C)C)cn2C(=O)CC | 13 min |  | 0 µM | 0 µM | 0.001 µM | 16 min |  | 22 min | 0 µM |  | 0 µM | 0.8 min | 52 min |
| CN(C)CCc1c[nH]c2cccc(OP(=O)(Oc3ccccc3)Oc3ccccc3)c12 | 43 min |  | 0.069 µM | 0 µM | 0 µM | 96 min | Dose-Dependent Effect | 28 min | 0.073 µM | Metabolite_Notdetected | 0.076 µM |  | 52 min |
| CN(C)CCc1c[nH]c2cccc(O[Si](C)(C)C(C)(C)C)c12 | 347 min | Active | 0 µM | 0 µM | 0.012 µM | 191 min | Dose-Dependent Effect |  | 0 µM | Metabolite_Notdetected | 0 µM |  |  |
| CC(C)[Si](C(C)C)(C(C)C)n1cc(CCN(C)C)c2c(OC(=O)Sc3ccccc3)cccc21 | 9 min |  | 0 µM | 0 µM | 0.206 µM | 7 min |  | 13 min | 0.133 µM |  | 0 µM | 32 min | 24 min |
| CC(C)OC(=O)OCOc1cccc2c1c(CCN(C)C)cn2COC(=O)OC(C)C | 104 min |  | 0 µM | 0 µM | 0.056 µM | 293 min | Dose-Dependent Effect | 894 min | 0.186 µM | Metabolite_Notdetected | 0 µM | 3 min | 266 min |
| CC(C)[Si](C(C)C)(C(C)C)n1cc(CCN(C)C)c2c(OC(=O)OCC3CC3)cccc21 | 31 min |  | 0 µM | 0.018 µM | 0.186 µM | 49 min |  | 24 min | 0.072 µM |  | 0.096 µM | 26 min | 24 min |
| CCOC(=O)[C@@H](C)NP(=O)(Oc1ccccc1)Oc1cccc2c1c(CCN(C)C)cn2[Si](C(C)C)(C(C)C)C(C)C (stereo not given in full) | 22 min |  | 0 µM | 0.47 µM | 0.324 µM | 26 min |  | 29 min | 0.153 µM |  | 0 µM | 145 min | 39 min |
| CCC(=O)Oc1cccc2c1c(CCN(C)C)cn2[Si](C(C)C)(C(C)C)C(C)C | 2 min |  | 0 µM | 0 µM | 0.244 µM | 3 min |  | 2 min | 0.204 µM |  | 0.053 µM | 49 min | 2 min |
